Assay results as given in ChEMBL document CHEMBL2046408, “Design, synthesis and antimicrobial activities of nitroimidazole derivatives containing 1,3,4-oxadiazole scaffold as FabH inhibitors” (Bioorg Med Chem, 2012).
Values after ≈ are worked out from the molar mass of the structure shown.

Assays:
[1] = system: Escherichia coli; test: Antibacterial activity against Escherichia coli ATCC 25922/35128 after 24 hrs by MTT assay; type: functional; conditions: ATCC 25922/35128, 24 h
Method in brief: (§1)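 Seeded broth in nutrient broth from 24 h bacterial cultures on nutrient agar at 37 °C. Suspension adjusted with sterile saline to 1 × 10⁴–10⁵ CFU. Compounds and reference drugs twofold serially diluted to 100, 50, 25, 12.5, 6.25 … µg/mL. MIC determined by MTT method.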

[2] = Toxicity in RBC assessed as hemolysis; type: cell-based; conditions: erythrocyte
[3] = system: Staphylococcus aureus; test: Antibacterial activity against Staphylococcus aureus ATCC 25923 after 24 hrs by MTT assay; type: functional; conditions: ATCC 25923, 24 h; method in brief: as §1
[4] = system: Bacillus subtilis; test: Antibacterial activity against Bacillus subtilis ATCC 530 after 24 hrs by MTT assay; type: functional; conditions: ATCC 530, 24 h; method in brief: as §1
[5] = system: Pseudomonas aeruginosa; test: Antibacterial activity against Pseudomonas aeruginosa ATCC 27853 after 24 hrs by MTT assay; type: functional; conditions: ATCC 27853, 24 h; method in brief: as §1
[6] = inhibition of Escherichia coli FabH expressed in Escherichia coli BL21 (DE3) cells assessed as [3H]acetyl-CoA after 5 mins by liquid scintillation counting; conditions: in the assay text read “after 25 mins” for “after 5 mins”
Method in brief: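 His-tagged E. coli FabH was expressed in kanamycin-selected culture in LB at 37 °C, induced with 0.5 mM IPTG for 4 h, then Ni–NTA purified. Reactions were run in 20 mM sodium phosphate, pH 7.0, with holo-ACP. They were stopped with ice-cold 50% TCA, the protein was pelleted, and ³H incorporation into product was read by liquid scintillation. Inhibitors were added from DMSO stock, final DMSO ≤2%.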

[7] = inhibition of Escherichia coli FabH expressed in Escherichia coli BL21 (DE3) cells assessed as [3H]acetyl-CoA after 25 mins by liquid scintillation counting

Compound | MIC [1] [µg/mL] | LC30 [2] [µg/mL] | MIC [3] [µg/mL] | MIC [4] [µg/mL] | MIC [5] [µg/mL] | IC50 [6] [µM] | IC50 [7] [µM]
Cc1ncc([N+](=O)[O-])n1Cc1nnc(-c2ccc(F)cc2)o1 | 12.5 (≈ 41.2 µM) | > 10000 | 25 (≈ 82.4 µM) | 12.5 (≈ 41.2 µM) | 25 (≈ 82.4 µM) | 18.6 | 
Cc1ncc([N+](=O)[O-])n1Cc1nnc(-c2ccc(Cl)cc2)o1 | 12.5 (≈ 39.1 µM) | > 10000 | 25 (≈ 78.2 µM) | 12.5 (≈ 39.1 µM) | 12.5 (≈ 39.1 µM) | 28.3 | 
Cc1ncc([N+](=O)[O-])n1Cc1nnc(-c2ccc(Br)cc2)o1 | 25 (≈ 68.7 µM) | > 10000 | 50 (≈ 137 µM) | 12.5 (≈ 34.3 µM) | 25 (≈ 68.7 µM) | 43.8 | 
Cc1ncc([N+](=O)[O-])n1Cc1nnc(-c2cccc(F)c2)o1 | > 100 |  | > 100 | > 100 | > 100 |  | 
Cc1ncc([N+](=O)[O-])n1Cc1nnc(-c2cccc(Br)c2)o1 | 6.25 (≈ 17.2 µM) | > 10000 | 25 (≈ 68.7 µM) | 6.25 (≈ 17.2 µM) | 25 (≈ 68.7 µM) | 16.9 | 
Cc1ncc([N+](=O)[O-])n1Cc1nnc(-c2ccc([N+](=O)[O-])cc2)o1 | 12.5 (≈ 37.8 µM) | > 10000 | 25 (≈ 75.7 µM) | 25 (≈ 75.7 µM) | 12.5 (≈ 37.8 µM) |  | 40.5
COc1cccc(-c2nnc(Cn3c([N+](=O)[O-])cnc3C)o2)c1 | 12.5 (≈ 39.6 µM) | > 10000 | 12.5 (≈ 39.6 µM) | 6.25 (≈ 19.8 µM) | 12.5 (≈ 39.6 µM) | 9.4 | 
COc1ccccc1-c1nnc(Cn2c([N+](=O)[O-])cnc2C)o1 | 1.56 (≈ 4.95 µM) | > 10000 | 3.13 (≈ 9.93 µM) | 1.56 (≈ 4.95 µM) | 1.56 (≈ 4.95 µM) | 4.3 | 
Cc1ccccc1-c1nnc(Cn2c([N+](=O)[O-])cnc2C)o1 | 1.56 (≈ 5.21 µM) | > 10000 | 6.25 (≈ 20.9 µM) | 1.56 (≈ 5.21 µM) | 3.13 (≈ 10.5 µM) |  | 5.1
Cc1ncc([N+](=O)[O-])n1Cc1nnc(Cc2ccc(F)cc2)o1 | 25 (≈ 78.8 µM) |  | 25 (≈ 78.8 µM) | 50 (≈ 158 µM) | 12.5 (≈ 39.4 µM) |  | 
Cc1ncc([N+](=O)[O-])n1Cc1nnc(Cc2ccc(Cl)cc2)o1 | 50 (≈ 150 µM) |  | 25 (≈ 74.9 µM) | 50 (≈ 150 µM) | 12.5 (≈ 37.5 µM) |  | 
Cc1ncc([N+](=O)[O-])n1Cc1nnc(Cc2ccc(Br)cc2)o1 | 50 (≈ 132 µM) |  | 50 (≈ 132 µM) | 50 (≈ 132 µM) | 25 (≈ 66.1 µM) |  | 
Cc1ncc([N+](=O)[O-])n1Cc1nnc(Cc2cccc(F)c2)o1 | > 100 |  | > 100 | > 100 | > 100 |  | 
Cc1ncc([N+](=O)[O-])n1Cc1nnc(Cc2cccc(Br)c2)o1 | 25 (≈ 66.1 µM) |  | 50 (≈ 132 µM) | 25 (≈ 66.1 µM) | 6.25 (≈ 16.5 µM) |  | 
Cc1ncc([N+](=O)[O-])n1Cc1nnc(Cc2ccc([N+](=O)[O-])cc2)o1 | 25 (≈ 72.6 µM) |  | 50 (≈ 145 µM) | 25 (≈ 72.6 µM) | 25 (≈ 72.6 µM) |  | 
COc1cccc(Cc2nnc(Cn3c([N+](=O)[O-])cnc3C)o2)c1 | 25 (≈ 75.9 µM) |  | 50 (≈ 152 µM) | 25 (≈ 75.9 µM) | 12.5 (≈ 38 µM) |  | 
COc1ccccc1Cc1nnc(Cn2c([N+](=O)[O-])cnc2C)o1 | 50 (≈ 152 µM) |  | 25 (≈ 75.9 µM) | 25 (≈ 75.9 µM) | 12.5 (≈ 38 µM) |  | 
Cc1ccccc1Cc1nnc(Cn2c([N+](=O)[O-])cnc2C)o1 | 12.5 (≈ 39.9 µM) |  | 25 (≈ 79.8 µM) | 50 (≈ 160 µM) | 25 (≈ 79.8 µM) |  | 
NC[C@H]1O[C@H](O[C@H]2[C@H](O)[C@@H](O[C@H]3O[C@H](CO)[C@@H](O)[C@H](N)[C@H]3O)[C@H](N)C[C@@H]2N)[C@H](O)[C@@H](O)[C@@H]1O [KANAMYCIN] | 3.13 (≈ 6.46 µM) |  | 1.56 (≈ 3.22 µM) | 1.56 (≈ 3.22 µM) | 3.13 (≈ 6.46 µM) |  | 
